PubChem BioAssay AID540246 (Broad Institute, 2011)
Activity calls are given as the source filed them.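 The calls were made as follows: active = IC50 no more than ten times the top valid dose, with luminescence dropping as cells die; inconclusive = flat curve losing 30 to 70% of signal, or poor fit; inactive = the rest, including signal rises.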

Tested on: ldlA[mSR-BI] CHO cells viability, CellTiter-Glo ATP, 3 h
Experiment: cell viability loss over short exposure – CellTiter-Glo, 3 h, dry powder, cytotoxicity control for SR-BI HDL uptake inhibitor project, dose response (AID 540246)
Conditions: not given
Summary of the method: (§1)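 Test system: ldlA[mSR-BI] cells, viability (cytotoxicity counter-screen); buffer or medium: Ham's F12 plus 10% FCS; incubation: 3 h compound treatment, 37 °C; measured by: luminescence from Cell Titer Glo luciferase reagent sensing cellular ATP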

Row | SMILES | IC50
1 | C[C@H]1CN([C@@H](C)CO)C(=O)c2cccc(NC(=O)Nc3ccc(F)cc3)c2O[C@@H]1CN(C)Cc1ccc(Cl)c(Cl)c1 | 48.1 µM
2 | CCOC(=O)Nc1cccc(NC(=O)c2cc(OC)cc(OC)c2)c1 | > 35 µM (inactive)
3 | Cc1cc(C(=O)C(C)OC(=O)C2=NNC(=O)CC2)c(C)n1-c1ccc(OC(F)F)cc1 (stereo not given) | > 35 µM (inactive)
4 | CCOc1ccccc1/C=C/c1onc(C)c1S(=O)(=O)N1CCC(C(=O)NC(C)(C)C)CC1 | > 35 µM (inactive)
5 | Cc1ccc2oc(-c3cccc(NC(=O)c4cc(-n5cnnc5)ccc4Cl)c3)nc2c1 | 31.7 µM
6 | O=C(Nc1cc(Cl)ccc1Cl)c1cc(Cl)ccc1NS(=O)(=O)c1ccc(Cl)c([N+](=O)[O-])c1 | > 35 µM (inactive)
7 | O=C(Nc1ccc(-c2nc3ccc(NC(=O)c4ccccc4)cc3[nH]2)cc1)c1ccccc1 | 37.8 µM
8 | C[C@H]1CN([C@@H](C)CO)C(=O)c2cccc(NC(=O)Nc3ccccc3)c2O[C@@H]1CN(C)Cc1ccc(Cl)c(Cl)c1 | 66.5 µM
9 | COc1ccc(-c2nnn(CC(=O)N(C3CCCCC3)C(C)C(=O)NC3CCCC3)n2)cc1OC (stereo not given) | > 35 µM (inactive)

Tested on: not listed separately
Experiment: as above
Conditions: ldlA[mSR-BI] CHO cells viability, CellTiter-Glo ATP, 3 h; at 30 µM (top of the series)
Summary of the method: as §1

Row | SMILES | activity change, negative = cytotoxicity
10 | C[C@H]1CN([C@@H](C)CO)C(=O)c2cc(NC(=O)Cc3cn(C)c4ccccc34)ccc2O[C@H]1CN(C)S(=O)(=O)c1ccc(F)cc1 | -3.79% (inactive)

Same assay, conditions: ldlA[mSR-BI] CHO cells viability, CellTiter-Glo ATP, 3 h; at 35 µM (top of the series)

Row | SMILES | activity change, negative = cytotoxicity
11 | Cc1cc(SC(C)C(=O)Nc2ncc(Cl)cc2Cl)nc2ccccc12 (stereo not given) | -7.81% (inactive)
12 | C[C@@H]1CN([C@H](C)CO)C(=O)c2cc(NC(=O)Cc3cn(C)c4ccccc34)ccc2O[C@H]1CN(C)S(=O)(=O)c1ccc(Cl)cc1 | 1.29% (inactive)
13 | O=C(Nc1cccc(NC(=O)c2cc([N+](=O)[O-])ccc2Cl)n1)c1cc([N+](=O)[O-])ccc1Cl | -3.61% (inactive)
14 | C[C@@H]1CN([C@H](C)CO)C(=O)c2cc(NC(=O)Cc3cn(C)c4ccccc34)ccc2O[C@@H]1CN(C)S(=O)(=O)c1ccc(F)cc1 | 4.76% (inactive)
15 | C[C@H]1CN([C@@H](C)CO)C(=O)c2cccc(NC(=O)Nc3ccccc3)c2O[C@@H]1CN(C)C | -3.85% (inactive)
16 | COC(=O)c1cn(C(=O)c2cccc3ccccc23)c2ccccc12 | -9.72% (inactive)
17 | CC(C)NC(=O)Nc1cccc2c1O[C@H](CN(C)Cc1ccc(Cl)c(Cl)c1)[C@@H](C)CN([C@@H](C)CO)C2=O | 3.16% (inactive)
18 | C[C@H]1CN([C@@H](C)CO)C(=O)c2cccc(NC(=O)Nc3ccccc3)c2O[C@@H]1CN(C)Cc1ccccc1 | 6.56% (inactive)
19 | CCc1cc2cc3c(cc2nc1SCC(=O)OC(C)C)OCO3 | 0.059% (inactive)
20 | O=C(Nc1ccc(-c2nc3ccc(NC(=O)c4ccccc4[N+](=O)[O-])cc3[nH]2)cc1)c1ccccc1[N+](=O)[O-] | 6.25% (inactive)
21 | C[C@H](CO)N1C[C@H](C)[C@H](CN(C)S(=O)(=O)c2ccc(F)cc2)Oc2ccc(NC(=O)Cc3cn(C)c4ccccc34)cc2C1=O | -7.27% (inactive)
22 | O=C(Nc1ccc(-c2nc3cc(NC(=O)c4ccc(NC(=O)c5cccc6ccccc56)cc4)ccc3[nH]2)cc1)c1ccc(NC(=O)c2cccc3ccccc23)cc1 | -0.376% (inactive)
23 | C[C@H](CO)N1C[C@H](C)[C@@H](CN(C)S(=O)(=O)c2ccc(F)cc2)Oc2ccc(NC(=O)Cc3cn(C)c4ccccc34)cc2C1=O | 4.04% (inactive)
24 | N#Cc1sc2nc(C3CC3)cc(-c3ccc(Cl)cc3)c2c1N | -2.17% (inactive)
25 | C[C@@H]1CN([C@H](C)CO)C(=O)c2cc(NC(=O)Cc3cn(C)c4ccccc34)ccc2O[C@H]1CN(C)S(=O)(=O)c1ccc(F)cc1 | 3.35% (inactive)
26 | C[C@@H]1CN([C@H](C)CO)C(=O)c2cc(NC(=O)Cc3cn(C)c4ccccc34)ccc2O[C@H]1CN(C)C(=O)Nc1ccc(F)cc1 | 0.369% (inactive)
27 | O=C(Nc1ccc(-c2nc3ccc(NC(=O)c4ccc(Cl)cc4)cc3[nH]2)cc1)c1ccc(Cl)cc1 | 5.01% (inactive)
28 | C[C@@H]1CN([C@H](C)CO)C(=O)c2cc(NC(=O)Cc3cn(C)c4ccccc34)ccc2O[C@H]1CN(C)S(C)(=O)=O | 0.836% (inactive)
29 | C[C@H]1CN([C@@H](C)CO)C(=O)c2cccc(NC(=O)Nc3ccccc3)c2O[C@@H]1CN(C)Cc1ccc(C(F)(F)F)cc1 | 0.509% (inactive)
30 | O=C(Nc1cc(C(F)(F)F)ccc1Cl)c1ccccc1NS(=O)(=O)c1ccc(Cl)cc1 | 4.37% (inactive)
